Publication PMC9753534 (ACS Omega, 2022)

Legend:
MCF-7 cell line = test: MTT antiproliferative test, MCF-7; assay type: cell-based; settings: Homo sapiens, MCF7, read-out: IC50 (n = 3), antiproliferative effect vs MCF-7
A549 cell line = test: MTT antiproliferative test, A549; assay type: cell-based; settings: Homo sapiens, A549, read-out: IC50 (n = 3), antiproliferative effect vs A549
EGFR^WT = EGFR^WT (Homo sapiens, UniProt P00533); test: HTRF kinase inhibitory assay, EGFR^WT; assay type: biochemical
EGFR^T790M = EGFR^T790M (Homo sapiens, UniProt P00533, T790M); test: biochemical; assay type: biochemical
[1] = Antioxidant activity by ABTS method; settings: absorbance at 734 nm
How it was run: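 ABTS radical cation was generated by mixing ammonium peroxodisulfate (65 mmol/dm3) with ABTS in phosphate buffer pH 7.4 and leaving it overnight. The stock was diluted in phosphate buffer pH 7.4 and A734 was read. Test compound was added after 1 min, mixed, and A734 was re-read. Results are expressed as trolox equivalents from a linear trolox calibration (absorbance decrease vs concentration).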

IC50 (MCF-7 cell line) | IC50 (A549 cell line) | IC50 (EGFR^WT) | IC50 (EGFR^T790M) | times the activity of gefitinib vs EGFR^T790M (EGFR^T790M; ratio of IC50 vs gefitinib) | Compound | radical scavenging activity (ABTS) [1]
8.57 ± 0.31 µM | 5.09 ± 0.15 µM | 290 ± 50 nM | 7.89 ± 0.31 µM | 2.71 times | N#Cc1sc2sc(C#N)c(N)c2c1N [Compound 1, 3,4-diaminothieno[2,3-b]thiophene-2,5-dicarbonitrile] | –
17.3 ± 0.71 µM | 7.54 ± 0.32 µM | 2020 ± 120 nM | 15.1 ± 0.51 µM | – | N=c1c2sc3sc4c(=N)n(-c5ccccc5)c(=O)[nH]c4c3c2[nH]c(=O)n1-c1ccccc1 [Compound 5, 1,8-Diimino-2,7-diphenyl-1,4,7,8-tetrahydro-2H,5H-9,10-dithia-2,4,5,7-tetraaza-indeno[1,2-a]indene-3,6-dione] | 70%
17.3 ± 0.71 µM | 8.27 ± 0.16 µM | 3270 ± 160 nM | 16.3 ± 0.61 µM | – | Nc1c(-c2nnn[nH]2)sc2sc(-c3nnn[nH]3)c(N)c12 [Compound 7, 2,5-Di(1H-tetrazol-5-yl)thieno[2,3-b]thiophene-3,4-diamine] | –
21.8 ± 1.85 µM | 19.3 ± 1.85 µM | – | – | – | C#Cc1cccc(Nc2ncnc3cc(OCCOC)c(OCCOC)cc23)c1 [erlotinib, reference compound] | –
